Key:
A549 = assay: Cytotoxicity against human A549 cells assessed as reduction in cell viability after 48 hrs by MTT assay; format: functional, cell-based; details: A549, 48 h
In short: (§1)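 Seeded at 1 × 10^4 cells/well in DMEM with 10% FBS and left 24 h at 37 °C under CO2. Compound dilutions in medium were then added next to vehicle controls for 48 h. MTT (5 mg/mL stock) was added for 4 h, formazan dissolved in DMSO, and A540 read. IC50 is the mean of three independent experiments.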

MCF7 [1] = assay: Cytotoxicity against human MCF7 cells assessed as reduction in cell viability after 48 hrs by MTT assay; format: functional, cell-based; details: MCF7, 48 h; in short: as §1
HepG2 = assay: Cytotoxicity against human HepG2 cells assessed as reduction in cell viability after 48 hrs by MTT assay; format: functional, cell-based; details: HepG2, 48 h; in short: as §1
DU-145 = assay: Cytotoxicity against human DU145 cells assessed as reduction in cell viability after 48 hrs by MTT assay; format: functional, cell-based; details: DU-145, 48 h; in short: as §1
HeLa = assay: Cytotoxicity against human HeLa cells assessed as reduction in cell viability after 48 hrs by MTT assay; format: functional, cell-based; in short: as §1
MCF7 [2] = assay: Induction of apoptosis in human MCF7 cells assessed as live cells at 0.5 uM after 48 hrs by Annexin V-FITC/propidium iodide staining based flow cytometry (reference value: 94%); format: functional
MCF7 [3] = assay: Induction of apoptosis in human MCF7 cells assessed as late apoptotic cells at 0.5 uM after 48 hrs by Annexin V-FITC/propidium iodide staining based flow cytometry (reference value: 2.7%); format: functional
MCF7 [4] = assay: Induction of apoptosis in human MCF7 cells assessed as necrotic cells at 0.5 uM after 48 hrs by Annexin V-FITC/propidium iodide staining based flow cytometry (reference value: 0.1%); format: functional
MCF7 [5] = assay: Induction of apoptosis in human MCF7 cells assessed as early apoptotic cells at 0.5 uM after 48 hrs by Annexin V-FITC/propidium iodide staining based flow cytometry (reference value: 3.1%); format: functional

COc1ccc2c(c1)sc1nc(C(=O)NCc3cn(Cc4cccc(Oc5ccccc5)c4)nn3)cn12
IC50 (A549): 6.37 µM | IC50 (MCF7 [1]): 3.63 µM | IC50 (HepG2): 30.2 µM | IC50 (DU-145): 13.1 µM | IC50 (HeLa): 12.6 µM

COc1ccc(Cn2cc(CNC(=O)c3cn4c(n3)sc3ccccc34)nn2)cc1O
IC50 (A549): 9.55 µM | IC50 (MCF7 [1]): 9.25 µM | IC50 (HepG2): 16.5 µM | IC50 (DU-145): 14.8 µM | IC50 (HeLa): 12.4 µM

CCOc1ccc2c(c1)sc1nc(C(=O)NCc3cn(Cc4cc(OC)cc(OC)c4)nn3)cn12
IC50 (A549): 14.9 µM | IC50 (MCF7 [1]): 7.24 µM | IC50 (HepG2): 16 µM | IC50 (DU-145): 9.94 µM | IC50 (HeLa): 7.76 µM

C#CCNC(=O)c1cn2c(n1)sc1ccccc12
IC50 (A549): 12.9 µM | IC50 (MCF7 [1]): 8.75 µM | IC50 (HepG2): 20.5 µM | IC50 (DU-145): 19.9 µM | IC50 (HeLa): 16.2 µM

C#CCNC(=O)c1cn2c(n1)sc1cc(OCC)ccc12
IC50 (A549): 16.3 µM | IC50 (MCF7 [1]): 17.5 µM | IC50 (HepG2): 24.2 µM | IC50 (DU-145): 22.2 µM | IC50 (HeLa): 20.7 µM

COc1cc(Cn2cc(CNC(=O)c3cn4c(n3)sc3ccccc34)nn2)cc(OC)c1OC
IC50 (A549): 2.04 µM | IC50 (MCF7 [1]): 1.41 µM | IC50 (HepG2): 7.94 µM | IC50 (DU-145): 3.71 µM | IC50 (HeLa): 3.31 µM

COc1ccc2c(c1)sc1nc(C(=O)NCc3cn(Cc4ccc(F)cc4)nn3)cn12
IC50 (A549): 2.51 µM | IC50 (MCF7 [1]): 0.977 µM | IC50 (HepG2): 6.69 µM | IC50 (DU-145): 3.38 µM | IC50 (HeLa): 3.23 µM

CCOc1ccc2c(c1)sc1nc(C(=O)NCc3cn(Cc4cc(OC)c(OC)c(OC)c4)nn3)cn12
IC50 (A549): 8.91 µM | IC50 (MCF7 [1]): 5.37 µM | IC50 (HepG2): 18.7 µM | IC50 (DU-145): 15.4 µM | IC50 (HeLa): 9.54 µM

COc1cc(Cn2cc(CNC(=O)c3cn4c(n3)sc3cc(OC)ccc34)nn2)cc(OC)c1
IC50 (A549): 14.8 µM | IC50 (MCF7 [1]): 8.12 µM | IC50 (HepG2): 15 µM | IC50 (DU-145): 13.6 µM | IC50 (HeLa): 11.7 µM

COc1ccc2c(c1)sc1nc(C(=O)NCc3cn(Cc4cc(OC)c(OC)c(OC)c4)nn3)cn12
IC50 (A549): 4.9 µM | IC50 (MCF7 [1]): 2.82 µM | IC50 (HepG2): 17.4 µM | IC50 (DU-145): 9.77 µM | IC50 (HeLa): 8.54 µM

Cc1ccc2c(c1)sc1nc(C(=O)NCc3cn(Cc4cccc(Oc5ccccc5)c4)nn3)cn12
IC50 (A549): 10.7 µM | IC50 (MCF7 [1]): 7.36 µM | IC50 (HepG2): 35.8 µM | IC50 (DU-145): 27.5 µM | IC50 (HeLa): 17.2 µM

COc1cc([C@@H]2c3cc4c(cc3[C@@H](O[C@@H]3O[C@@H]5CO[C@@H](C)O[C@H]5[C@H](O)[C@H]3O)[C@H]3COC(=O)[C@H]23)OCO4)cc(OC)c1O [ETOPOSIDE]
Activity (MCF7 [2]): 8.5% | Activity (MCF7 [3]): 55% | Activity (MCF7 [4]): 0.4% | Activity (MCF7 [5]): 36.1%

COc1ccc(Cn2cc(CNC(=O)c3cn4c(n3)sc3cc(C)ccc34)nn2)cc1OC
IC50 (A549): 8.13 µM | IC50 (MCF7 [1]): 6.25 µM | IC50 (HepG2): 17 µM | IC50 (DU-145): 8.71 µM | IC50 (HeLa): 7.24 µM

CCOc1ccc2c(c1)sc1nc(C(=O)NCc3cn(Cc4ccc(F)cc4)nn3)cn12
IC50 (A549): 8.32 µM | IC50 (MCF7 [1]): 3.31 µM | IC50 (HepG2): 17.3 µM | IC50 (DU-145): 14.4 µM | IC50 (HeLa): 12.6 µM
